Data reported in ChEMBL document CHEMBL4184228, “Reversed isoniazids: Design, synthesis and evaluation against Mycobacterium tuberculosis” (Bioorg Med Chem, 2018).
Converted amounts (≈) assume the structure as drawn. The source made the active and inactive calls. No cut-off for these calls is given here.

What was measured:
[1] = test system: Mycobacterium tuberculosis; assay: Antimycobacterial activity against isoniazid mono-resistant Mycobacterium tuberculosis isolate R4965 by two fold serial dilution based fluorescence assay; assay type: functional
How it was run: (§1)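 MGIT 960 (BACTEC) broth assay in 7H9 with 1% OADC and 0.05% Tween 80. Compounds are 10 mM DMSO stocks, two-fold serially diluted, final DMSO ≤1.2%, top concentration 10 µM. Tubes incubated at 37°C with growth units read daily. MIC99 is set against a 1% drug-free growth control tube.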

[2] = test system: Mycobacterium tuberculosis; assay: Antimycobacterial activity against isoniazid mono-resistant Mycobacterium tuberculosis isolate R5401 by two fold serial dilution based fluorescence assay; assay type: functional; how it was run: as §1
[3] = test system: Mycobacterium tuberculosis; assay: Antimycobacterial activity against isoniazid mono-resistant Mycobacterium tuberculosis isolate R73 by two fold serial dilution based fluorescence assay; assay type: functional; how it was run: as §1
[4] = Selectivity index, ratio of IC50 for CHO cells to MIC99 for isoniazid mono-resistant Mycobacterium tuberculosis isolate R5401; assay type: toxicity; details: hamster, read-out: Selectivity Index
[5] = test system: Mycobacterium tuberculosis variant bovis BCG; assay: Inhibition of efflux pump in Mycobacterium bovis BCG infected in macrophages assessed as accumulation of ethidium bromide at 25 uM by measuring increase in fluorescence intensity after 1 hr by flow cytometric assay; parameters: Activity: scale not given: the % may be the effect or the level left
[6] = test system: Mycobacterium tuberculosis variant bovis BCG; assay: Potency index, ratio of compound effect to CPZ effect for inhibition of efflux pump in Mycobacterium bovis BCG
[7] = Selectivity ratio of MIC99 for Mycobacterium tuberculosis H37Rv to MIC99 for isoniazid mono-resistant Mycobacterium tuberculosis isolate R5401; assay type: functional
[8] = test system: Mycobacterium tuberculosis variant bovis BCG; assay: Inhibition of efflux pump in Mycobacterium bovis BCG infected in macrophages assessed as accumulation of ethidium bromide at 10 uM by measuring increase in fluorescence intensity after 1 hr by flow cytometric assay; parameters: scale not given: the % may be the effect or the level left
[9] = test system: Mycobacterium tuberculosis variant bovis BCG; assay: Inhibition of efflux pump in Mycobacterium bovis BCG infected in macrophages assessed as accumulation of ethidium bromide at 50 uM by measuring increase in fluorescence intensity after 1 hr by flow cytometric assay relative to control; parameters: Activity: scale not given: the % may be the effect or the level left

O=C(NNCCCN1CCN(C2c3ccccc3CCc3ccccc32)CC1)c1ccncc1
MIC99 [1]: > 10 µM | MIC99 [2]: > 10 µM | MIC99 [3]: > 10 µM

O=C(NNCCCN1CCC(=C2c3ccccc3C=Cc3ccccc32)CC1)c1ccncc1
MIC99 [1]: > 10 µM | MIC99 [2]: 2.5 µM (≈ 1.13 µg/mL) | selectivity ratio [4]: 59.2 | MIC99 [3]: > 10 µM

CN(C)CCCN1c2ccccc2Sc2ccc(Cl)cc21 [CHLORPROMAZINE]
inhibition [5]: Active

O=C(NNCCCN1CCC(=C2c3ccccc3Sc3ccc(Cl)cc32)CC1)c1ccncc1
MIC99 [1]: > 10 µM | MIC99 [2]: 1.25 µM (≈ 0.614 µg/mL) | selectivity ratio [4]: 237 | MIC99 [3]: > 10 µM

O=C(NNCCCN1c2ccccc2Sc2ccc(Cl)cc21)c1ccncc1
Activity [5]: 40 to 90% | MIC99 [1]: > 10 µM | MIC99 [2]: > 10 µM | Ratio [6]: 2 | MIC99 [3]: > 10 µM

O=C(NNCCCNCCCN1c2ccccc2Sc2ccccc21)c1ccncc1
MIC99 [1]: > 10 µM | MIC99 [2]: > 10 µM | MIC99 [3]: > 10 µM

O=C(NNCCCN1CCC(N2c3ccccc3Sc3ccccc32)CC1)c1ccncc1
MIC99 [1]: > 10 µM | MIC99 [2]: 2.5 µM (≈ 1.15 µg/mL) | selectivity ratio [4]: 48.8 | Ratio [7]: 2 | MIC99 [3]: > 10 µM

O=C(NNCCCN1CCC(N2c3ccccc3Sc3ccc(Cl)cc32)CC1)c1ccncc1
MIC99 [1]: > 10 µM | MIC99 [2]: 1 µM (≈ 0.494 µg/mL) | Activity [8]: 40 to 90% | Ratio [6]: 2 | selectivity ratio [4]: 37 | MIC99 [3]: > 10 µM

NNC(=O)c1ccncc1 [ISONIAZID]
MIC99 [2]: 2.5 µM (≈ 0.343 µg/mL) | inhibition [9]: Active | selectivity ratio [4]: > 35

O=C(NNCCCNCCCN1c2ccccc2Sc2ccc(Cl)cc21)c1ccncc1
MIC99 [1]: > 10 µM | MIC99 [2]: > 10 µM | MIC99 [3]: > 10 µM

O=C(NNCCCN1c2ccccc2Sc2ccc(Cl)cc21)c1ccccc1
MIC99 [1]: > 10 µM | Activity [9]: 40 to 90% | Ratio [6]: 2 | MIC99 [3]: > 10 µM

O=C(NNCCCN1CCC(=C2c3ccccc3Sc3ccccc32)CC1)c1ccncc1
MIC99 [1]: > 10 µM | MIC99 [2]: 2.5 µM (≈ 1.14 µg/mL) | selectivity ratio [4]: 60.8 | MIC99 [3]: > 10 µM

O=C(NNCCCN1CCN(C(c2ccccc2)(c2ccccc2)c2ccccc2)CC1)c1ccncc1
MIC99 [1]: > 10 µM | MIC99 [2]: 2.5 µM (≈ 1.26 µg/mL) | selectivity ratio [4]: 78.1 | MIC99 [3]: > 10 µM

O=C(NNCCCN1c2ccccc2CCc2ccccc21)c1ccncc1
MIC99 [1]: > 10 µM | MIC99 [2]: > 10 µM | inhibition [9]: Active | MIC99 [3]: > 10 µM

O=C(NNCCCN1c2ccccc2Sc2ccccc21)c1ccncc1
MIC99 [1]: > 10 µM | MIC99 [2]: > 10 µM | inhibition [9]: Active | MIC99 [3]: > 10 µM

O=C(NNCCCN1CCN(CC(O)(c2ccccc2)c2ccccc2)CC1)c1ccncc1
MIC99 [1]: > 10 µM | MIC99 [2]: 2.5 µM (≈ 1.15 µg/mL) | selectivity ratio [4]: 139 | MIC99 [3]: > 10 µM

O=C(NNCCCN1c2ccccc2Sc2ccccc21)c1ccccc1
MIC99 [1]: > 10 µM | Activity [9]: 40 to 90% | Ratio [6]: 2 | MIC99 [3]: > 10 µM

O=C(NNCCCN1CCN(C(c2ccccc2)c2ccccc2)CC1)c1ccncc1
MIC99 [1]: > 10 µM | MIC99 [2]: 2.5 µM (≈ 1.07 µg/mL) | selectivity ratio [4]: 19.3 | Ratio [7]: 2 | MIC99 [3]: > 10 µM
